# Hits are enriched below; roughly 4.1% of the tested compounds scored in any of these assays.
# APP 5'UTR act = APP 5'UTR luciferase reporter activation | SH-SY5Y APP 5'UTR luciferase reporter, luminescence; zero percent = DMSO vehicle wells | activation, % at 2 µM | actives 1% (n = 190,000);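 active = activation above a set limit, based on mean plus 3 SD of controls, cut at about 140% in these data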
# NF-kB expr up = NF-kB expression increase, human neuronal cells. actives 1.6% (n = 190,000). NF-kB reporter expression; hits give high values. fold change at 12.5 µM; in the data active = fold change above about 3.3
# FLuc inh counter = Photinus pyralis luciferase inhibition counter-screen; inhibition, % at 10 µM; P08659; AID 1006; actives 1.5% (n = 200,000); ATPLite firefly luciferase biochemical luminescence, 10 min;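 active = inhibition above about 50% when tested at 10 µM, limit read from the data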
# Target sequence (P08659 whole entry, looked up): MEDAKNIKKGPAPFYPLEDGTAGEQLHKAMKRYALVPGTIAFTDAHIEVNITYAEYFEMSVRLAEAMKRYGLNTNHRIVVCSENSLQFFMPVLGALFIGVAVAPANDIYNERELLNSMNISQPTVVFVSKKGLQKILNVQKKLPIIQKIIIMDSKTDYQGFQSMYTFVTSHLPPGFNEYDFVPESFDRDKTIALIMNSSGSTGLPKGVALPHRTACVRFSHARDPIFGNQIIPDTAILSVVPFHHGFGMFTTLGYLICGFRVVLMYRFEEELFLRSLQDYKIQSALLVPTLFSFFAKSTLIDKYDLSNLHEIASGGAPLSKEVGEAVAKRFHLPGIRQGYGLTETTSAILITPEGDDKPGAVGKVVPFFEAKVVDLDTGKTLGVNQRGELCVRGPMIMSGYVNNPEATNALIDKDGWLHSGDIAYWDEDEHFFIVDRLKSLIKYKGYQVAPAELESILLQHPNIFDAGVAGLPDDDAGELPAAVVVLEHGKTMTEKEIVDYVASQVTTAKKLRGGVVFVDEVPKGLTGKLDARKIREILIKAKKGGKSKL
# STAT1 activator = STAT1 signaling activation; NIH 3T3 STAT1-luciferase reporter, IFN-gamma, luminescence; 100% = IFN-gamma alone, no compound; activation (% of control), % at 5.5 µM; actives 2.6% (n = 200,000); AID 932;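 active = activation above the screen-wide mean activation plus 3 SD, cut at about 130% in these data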;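 note: raw ratio to IFN-gamma control signal so 100% means no change and 0% no light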
# FLuc act counter = firefly luciferase counter-screen for stimulation assays; P08659; ATPlite luciferase biochemical, luminescence, 10 min; 0 = ATP-free wells, 1 = DMSO control; activation factor at 10 µM; 200,000 tested, under 10 active;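 active = luciferase activation factor, scaled between plate controls, of at least 2 with compound at 10 µM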
#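 Assay system – cell-free luciferase reagent · Medium – PBS-based ATP solution · Dosing – test compounds dosed from 2 mM stocks in 100% DMSO · Timing – 10 min, room temperature · Technique – light output (luminescence) · Measure – luminescence gain marking luciferase activators · Controls – No-ATP low control, compound-free enzyme-plus-ATP high control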
# An asterisk follows results filed as active; . = not tested or not shown.
SMILES,APP 5'UTR act,NF-kB expr up,FLuc inh counter,STAT1 activator,FLuc act counter
O=C(Nc1ccc(NC(=O)c2ccco2)nc1)c1cccnc1,79,2.4,62*,134*,0.4
O=C(Nc1ccc2c(c1)OCCO2)NC12CC3CC(CC(C3)C1)C2,90,1.7,8,142*,0.9
COc1cc(/C=C(/C#N)c2ccc(F)cc2)ccc1OCc1ccc(C(=O)O)o1,7,1.4,4,106,1
COc1cc(/C=N/NC(N)=S)cc(Br)c1OCc1ccccc1F,20,1.6,-1,129*,1
O=S(=O)(NC1CCCC1)c1ccc(S(=O)(=O)N(Cc2cccs2)CC2CCCO2)cc1 (stereo not drawn),-3,0.78,-2,93,1
O=C(/C=C/Nc1ccc(F)cc1F)c1ccco1,152*,4.9*,97*,28,0
COc1ccc(-c2nc(NC(=O)C3=NN(c4cccc(C)c4)C(=O)CC3)sc2C)cc1,33,1,-6,100,1.1
COc1cc(C=O)ccc1OCCCCOc1ccccc1[N+](=O)[O-],-15,1.1,3,99,1
O=C(COc1ccc(Cl)cc1)NCc1nnc(SCC(=O)N2CCCc3ccccc32)o1,8,0.86,-9,102,1.1
O=C(c1ccc(Cl)cc1)c1cnc(Nc2ccccc2Cl)s1,116,3.2,58*,145*,0.4
C=CCSc1ncc(-c2ccccc2)cn1,19,2.2,8,136*,0.9
O=C(CCn1c(=O)c2ccccc2n(Cc2cc(=O)n3ccccc3n2)c1=O)NCc1ccco1,14,1.2,-8,98,1.1
O=C(COc1ccccc1C(=O)c1cnn(-c2ccccc2)c1)Nc1ccccc1,31,1.4,74*,120,0.3
Cc1ncoc1C(=O)Nc1ncc([N+](=O)[O-])s1,78,2.4,19,142*,0.8
CCCCc1ccc(NC(=S)N2CCCC(C)C2)cc1 (stereo not drawn),9,1.3,13,94,0.9
Nc1ccc(N2CCN(c3ccc(Cl)c(Cl)c3)CC2)cc1,-32,3.4*,-1,101,1
Cc1ccc(OC(=O)c2ccc3nc(C)sc3c2)cc1,82,2.5,-1,78,1
COc1ccc(-c2cc(-c3cc(OC)ccc3O)[nH]n2)cc1,98,2.8,17,114,0.8
Cc1ccc2oc(-c3cccc(NC(=O)Cc4cccs4)c3)nc2c1,-5,1.1,5,120,1
c1ccc(Oc2ccc3ccccc3n2)cc1,28,1.3,8,136*,0.9
CCOC(=O)c1cc(-c2ccc3c(c2)OCCO3)n[nH]1,113,4.5*,60*,103,0.4
CC(=O)c1cccc(NC(=O)COC(=O)C2=COCCO2)c1,-22,1.2,-4,101,1
CNC(=S)N=Nc1c(O)[nH]c2ccccc12,12,1.2,-5,108,1
COc1ccc(-c2cc(-c3ccc(OC)c(OC)c3)n[nH]2)c(O)c1,127,4*,8,97,0.9
COc1ccc2c(CSc3nc4nc(C)cc(C)n4n3)cc(=O)oc2c1,10,4.2*,-4,99,1
SMILES,APP 5'UTR act,NF-kB expr up,FLuc inh counter,STAT1 activator,FLuc act counter
Brc1ccccc1-c1nc(-c2ccccc2)no1,180*,9.5*,73*,147*,0.3
COc1ccc(C(=O)/C=C/NCc2ccc(C)cc2)cc1,24,.,.,117,.
CCCn1c(SCC(=O)NCCc2ccccc2)nnc1-c1cccnc1,2,1.1,-4,102,1
CC(C)(C)c1ccc(/C=C/C(=O)Nc2nncs2)cc1,168*,1.2,16,126,0.8
O=C1NN=C(CSc2n[nH]c(=S)s2)CS1,-5,1.2,4,100,1
COC(=O)C1=C(C)NC2=C(C(=O)C(C(=O)OC)C(c3ccc(OC)cc3)C2)C1c1ccccn1 (stereo not drawn),-4,1.3,-6,95,1.1
Cn1cc(/C=C/C(=O)c2ccccc2)c2ccccc21,200*,.,.,.,.
CN(CCO)c1c2c(nc3cc(-c4cccc(F)c4)nn13)CCCC2,153*,2.1,13,142*,0.9
CN(C)c1ccc(NC(=S)NC(=O)/C=C/c2ccco2)cc1,26,1.1,-9,109,1.1
COc1ccc(C(C(=O)NCC2CCCO2)N(C(=O)CNC(=O)c2cccs2)c2ccc(C(C)=O)cc2)cc1OC (stereo not drawn),8,0.93,-2,99,1
CCc1cccc(N=c2c([N+](=O)[O-])nn(-c3ccc(Cl)cc3)n2O)c1,10,4.9*,-3,100,1
C(=C\c1nnc2c3ccccc3ncn12)/c1ccccc1,-73,3.2,17,148*,0.8
O=C(Nc1cccc(-c2nc3ccccc3c(=O)o2)c1)c1ccccc1,17,1,-3,94,1
O=c1[nH]c(SCc2ccccc2)nc2c1cnn2-c1ccc(F)cc1,18,1.2,1,96,1
COc1ccc(NC(=O)c2ccc3c(c2)OCO3)cc1[N+](=O)[O-],37,1.2,26,139*,0.7
Oc1ccc(-c2nnc(-c3ccc(O)cc3)nn2)cc1,119,6.1*,78*,95,0.2
O=C(NCc1ccco1)c1ccc([N+](=O)[O-])o1,-10,5.6*,0,97,1
CCOc1ccc(-c2nc(CCl)cs2)cc1,48,3.8*,70*,116,0.3
C/C(=N/NC(=O)c1ccccn1)c1ccco1,111,2,70*,108,0.3
O=S1(=O)N=C2CCCCCN2C(c2ccc(Br)cc2)N1 (stereo not drawn),-7,1.2,0,98,1
O=C(C1COc2ccccc2O1)N1CCCC1 (stereo not drawn),9,1.4,-2,102,1
CCOc1cc(NC(=O)c2ccccn2)c(OCC)cc1NC(=O)c1cccc(C)c1,-20,0.92,-4,100,1
CN=Cc1sc2ccccc2c1O,31,1.1,3,101,1
O=c1c2ccccc2nc2sc3ccccc3n12,1,3.2,33,141*,0.7
CC(=O)Nc1ccc(NC(=O)C2CCN(c3ccc(C(F)(F)F)cn3)CC2)cc1,2,0.91,-4,96,1
SMILES,APP 5'UTR act,NF-kB expr up,FLuc inh counter,STAT1 activator,FLuc act counter
CCOC(=O)c1sc(=NC(=O)CCSc2ccccc2)n(C)c1C,29,0.99,2,136*,1
CC(C)Oc1ccc(C(=O)NC2CCCCC2)cc1,.,2.7,23,128,0.8
Cc1ccc(/C=c2/sc3n(c2=O)CCCN=3)o1,28,2.1,19,129*,0.8
O=C(COC(=O)Cc1ccccc1F)Nc1ccc(F)cc1F,-7,1,-4,102,1
COc1ccc(OCC(=O)N/N=C(\C)c2ccc(OC)cc2)cc1,8,0.95,12,98,0.9
CNc1nnc(-c2ccc(N(C)C)cc2)s1,115,4.7*,92*,87,0.1
